Results reported in BindingDB's records for doi:10.1016/j.bmc.2007.11.023 (2008).
pIC50: −log10 of the molar value.

Molecular target: Mitochondrial complex I; NADH oxidoreductase (Bos taurus, UniProt P25708+P52505)
Assay: Inhibition of NADH-ubiquinone oxidoreductase assessed as NADH oxidase activity in bovine heart submitochondrial particles
Outline: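 Bovine heart submitochondrial particles (sonicated mitochondria isolated by differential centrifugation) in air-saturated 75 mM sodium potassium phosphate, pH 7.4, with 1 mM each EDTA and MgCl2, at 30 °C and 42–219 µg/mL protein. Compounds added in methanol (≤2% v/v) and preincubated 4 min. The reaction is started with 0.16 mM NADH (final). Oxidation is followed over 4 min as A340 decrease. Means of 2–4 independent experiments.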

Sequence of Mitochondrial complex I; NADH oxidoreductase (P25708 21-464 limits assumed, other chains not shown): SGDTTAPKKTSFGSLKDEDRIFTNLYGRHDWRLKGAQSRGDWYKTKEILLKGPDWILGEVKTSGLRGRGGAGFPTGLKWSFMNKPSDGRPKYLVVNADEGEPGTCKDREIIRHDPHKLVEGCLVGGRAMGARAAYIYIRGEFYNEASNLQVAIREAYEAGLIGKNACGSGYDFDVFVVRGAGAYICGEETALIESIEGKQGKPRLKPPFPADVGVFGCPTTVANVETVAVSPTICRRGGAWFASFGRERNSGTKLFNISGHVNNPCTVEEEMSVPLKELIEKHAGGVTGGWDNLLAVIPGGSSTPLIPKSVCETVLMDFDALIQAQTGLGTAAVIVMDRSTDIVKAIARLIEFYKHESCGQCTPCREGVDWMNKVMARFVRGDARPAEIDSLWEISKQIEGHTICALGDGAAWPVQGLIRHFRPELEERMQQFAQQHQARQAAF

Compound	pIC50
CCCC1(O)C(=O)C(C)C(=O)N=C1C=CC(C)C/C=C/C(C)C (configuration not stated) [IROMYCIN E]	< 4.60
CCCC1C(=O)C(C)(O)C(=O)N=C1C=CC(C)C/C=C/C(C)C (configuration not stated) [IROMYCIN F]	< 4.60
